The record followed here is paper PMC2645915 (Biochemistry, 2008).

Data set [1] addresses T1, methionine synthase reductase (MSR), human, I22/S175 background (Homo sapiens, UniProt Q9UBK8, A129T).
T1 sequence (Q9UBK8 1-698 A129T): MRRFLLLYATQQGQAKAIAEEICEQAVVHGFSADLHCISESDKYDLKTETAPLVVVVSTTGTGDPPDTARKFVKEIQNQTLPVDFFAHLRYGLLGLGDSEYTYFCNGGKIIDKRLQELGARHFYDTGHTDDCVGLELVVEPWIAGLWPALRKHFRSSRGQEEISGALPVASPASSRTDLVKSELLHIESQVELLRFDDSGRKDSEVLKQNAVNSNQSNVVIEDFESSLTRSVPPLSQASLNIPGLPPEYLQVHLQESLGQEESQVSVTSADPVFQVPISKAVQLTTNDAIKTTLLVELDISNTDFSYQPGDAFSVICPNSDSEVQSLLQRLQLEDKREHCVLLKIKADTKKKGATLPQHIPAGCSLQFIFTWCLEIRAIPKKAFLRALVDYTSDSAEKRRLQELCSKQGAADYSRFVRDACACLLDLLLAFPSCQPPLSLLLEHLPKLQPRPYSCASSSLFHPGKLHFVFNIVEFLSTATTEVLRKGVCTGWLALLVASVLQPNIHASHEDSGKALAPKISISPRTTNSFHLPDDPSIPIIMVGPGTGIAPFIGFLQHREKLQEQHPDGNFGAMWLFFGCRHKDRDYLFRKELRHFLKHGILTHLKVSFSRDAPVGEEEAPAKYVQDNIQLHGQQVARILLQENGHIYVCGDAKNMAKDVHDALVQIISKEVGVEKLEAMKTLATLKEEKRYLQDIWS
In words: isothermal titration calorimetry. Type of data set: binding. In a few lines:
(§1)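 Recombinant wild-type or A129T MSR, 30-50 µM by Bradford and A454, was dialysed overnight against 50 mM Tris-HCl pH 7.5, filtered and degassed. NADP+ (500-850 µM) in the syringe was injected stepwise at 300 s intervals. Heats were corrected for dilution using post-saturation injections and fitted to a single-site model for KA and ΔH°. Runs were done in duplicate or triplicate.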

In data set [2] the target is T2, methionine synthase reductase (MSR), human, I22/S175 background (Homo sapiens, UniProt Q9UBK8).
T2 sequence (Q9UBK8 1-698): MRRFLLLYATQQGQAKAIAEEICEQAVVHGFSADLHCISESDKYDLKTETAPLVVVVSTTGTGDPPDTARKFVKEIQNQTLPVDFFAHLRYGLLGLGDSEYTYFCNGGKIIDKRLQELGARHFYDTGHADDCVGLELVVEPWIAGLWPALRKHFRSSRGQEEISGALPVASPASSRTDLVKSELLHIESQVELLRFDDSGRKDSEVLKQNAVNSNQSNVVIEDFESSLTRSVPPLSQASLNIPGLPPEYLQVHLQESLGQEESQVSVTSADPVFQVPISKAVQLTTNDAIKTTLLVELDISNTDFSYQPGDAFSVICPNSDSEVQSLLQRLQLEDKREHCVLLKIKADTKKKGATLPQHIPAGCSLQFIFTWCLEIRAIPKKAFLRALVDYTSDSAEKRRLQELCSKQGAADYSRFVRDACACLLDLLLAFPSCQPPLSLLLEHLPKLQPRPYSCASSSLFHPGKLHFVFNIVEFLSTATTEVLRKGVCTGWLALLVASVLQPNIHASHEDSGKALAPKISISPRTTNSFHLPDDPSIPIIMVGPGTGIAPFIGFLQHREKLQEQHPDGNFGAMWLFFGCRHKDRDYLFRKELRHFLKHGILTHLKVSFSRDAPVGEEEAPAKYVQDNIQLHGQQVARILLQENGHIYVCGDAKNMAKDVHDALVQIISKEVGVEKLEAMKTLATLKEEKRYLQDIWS
The data set can be described thus: isothermal titration calorimetry. The format is binding. Put shortly: as §1

Substrate in data set [3]: NC(=O)C1=CN([C@@H]2O[C@H](COP(=O)(O)OP(=O)(O)OC[C@H]3O[C@@H](n4cnc5c(N)ncnc54)[C@H](OP(=O)(O)O)[C@@H]3O)[C@@H](O)[C@H]2O)C=CC1
The data set can be described thus: purified protein. As to conditions: cytochrome c as acceptor, 50 mM Tris pH 7.5, 37°C. The format is biochemical, Homo sapiens.

On to `NC(=O)c1ccc[n+]([C@@H]2O[C@H](COP(=O)(O)OP(=O)(O)OC[C@H]3O[C@@H](n4cnc5c(N)ncnc54)[C@H](OP(=O)(O)O)[C@@H]3O)[C@@H](O)[C@H]2O)c1` [NADP^+], for which the equilibrium dissociation constant (Kd) in data set [1] was found to be 32 ± 2.9 µM; in data set [2] it was 54 ± 5.3 µM.

B1: methionine synthase reductase (MSR), human, I22/S175 background (Homo sapiens; A129T) (protein)
chain: MRRFLLLYATQQGQAKAIAEEICEQAVVHGFSADLHCISESDKYDLKTETAPLVVVVSTTGTGDPPDTARKFVKEIQNQTLPVDFFAHLRYGLLGLGDSEYTYFCNGGKIIDKRLQELGARHFYDTGHTDDCVGLELVVEPWIAGLWPALRKHFRSSRGQEEISGALPVASPASSRTDLVKSELLHIESQVELLRFDDSGRKDSEVLKQNAVNSNQSNVVIEDFESSLTRSVPPLSQASLNIPGLPPEYLQVHLQESLGQEESQVSVTSADPVFQVPISKAVQLTTNDAIKTTLLVELDISNTDFSYQPGDAFSVICPNSDSEVQSLLQRLQLEDKREHCVLLKIKADTKKKGATLPQHIPAGCSLQFIFTWCLEIRAIPKKAFLRALVDYTSDSAEKRRLQELCSKQGAADYSRFVRDACACLLDLLLAFPSCQPPLSLLLEHLPKLQPRPYSCASSSLFHPGKLHFVFNIVEFLSTATTEVLRKGVCTGWLALLVASVLQPNIHASHEDSGKALAPKISISPRTTNSFHLPDDPSIPIIMVGPGTGIAPFIGFLQHREKLQEQHPDGNFGAMWLFFGCRHKDRDYLFRKELRHFLKHGILTHLKVSFSRDAPVGEEEAPAKYVQDNIQLHGQQVARILLQENGHIYVCGDAKNMAKDVHDALVQIISKEVGVEKLEAMKTLATLKEEKRYLQDIWS
For B1, in data set [3], the Km turned out to be 2.8 µM.
